From ChEMBL document CHEMBL1130340, “Semisynthetic derivatives of purpuromycin as potential topical agents for vaginal infections” (1997)
Converted amounts (≈) assume the structure as drawn.

Key:
Format in all cases: functional
[1] = test system: Streptococcus pneumoniae; assay: In vitro antimicrobial activity against Streptococcus pneumoniae L44
Procedure, shortened: (§1)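 Streptococci: broth microdilution MIC in Todd Hewitt broth; inoculum about 10^4 cfu/mL; 37 °C, 20–24 h.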

[2] = test system: Staphylococcus epidermidis; assay: In vitro antimicrobial activity against Staphylococcus epidermidis ATCC 12228
Procedure, shortened: (§2)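 Broth microdilution MIC in Oxoid Iso-Sensitest broth; inoculum about 10^4 cfu/mL; 37 °C for 20–24 h.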

[3] = test system: Neisseria gonorrhoeae; assay: In vitro antimicrobial activity against Neisseria gonorrhoeae L997
Procedure, shortened: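 Broth microdilution MIC in GC Base broth plus 1% (v/v) IsoVitaleX; inoculum about 10^4 cfu/mL; 37 °C.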

[4] = test system: Proteus vulgaris; assay: In vitro antimicrobial activity against Proteus vulgaris ATCC881; procedure, shortened: as §2
[5] = test system: Staphylococcus haemolyticus; assay: In vitro antimicrobial activity against Staphylococcus haemolyticus L602; procedure, shortened: as §2
[6] = test system: Pseudomonas aeruginosa; assay: In vitro antimicrobial activity against Pseudomonas aeruginosa ATCC 10145; procedure, shortened: as §2
[7] = test system: Escherichia coli; assay: In vitro antimicrobial activity against Escherichia coli L47; procedure, shortened: as §2
[8] = test system: Haemophilus influenzae; assay: In vitro antimicrobial activity against Haemophilus influenza ATCC 19418
Procedure, shortened: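 Broth microdilution MIC in Brain Heart Infusion broth plus 1% (v/v) supplement C; inoculum about 10^4 cfu/mL; 37 °C.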

[9] = test system: Staphylococcus aureus; assay: In vitro antimicrobial activity against Staphylococcus aureus L1 65 30% bovine serum
Procedure, shortened: (§3)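 Broth microdilution MIC against S. aureus L165 in Iso-Sensitest broth, 37 °C, 20–24 h.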

[10] = test system: Enterococcus faecalis; assay: In vitro antimicrobial activity against Enterococcus faecalis ATCC 7080; procedure, shortened: as §2
[11] = test system: Candida albicans; assay: In vitro antimicrobial activity against Candida albicans L145
Procedure, shortened: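 Candida: broth microdilution MIC in phosphate-buffered Yeast Nitrogen Base broth with glucose (1% w/v) and L-asparagine (0.15% w/v); inoculum about 10^4 cfu/mL; 37 °C, 20–24 h.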

[12] = test system: Staphylococcus aureus; assay: In vitro antimicrobial activity against Staphylococcus aureus L165; procedure, shortened: as §2
[13] = test system: Staphylococcus aureus; assay: In viro antimicrobial activity against Staphylococcus aureus L165 10 x e+6 cfu/ml; procedure, shortened: as §3
[14] = test system: Streptococcus pyogenes; assay: In vitro antimicrobial activity against Streptococcus pyogenes L49; procedure, shortened: as §1
[15] = test system: Bacteroides fragilis; assay: In vitro antimicrobial activity against Bacteroides fragilis ATCC 25285
Procedure, shortened: (§4)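 Anaerobe MIC by broth microdilution in Wilkins-Chalgren broth; inoculum 5 × 10^5 cfu/mL; 37 °C.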

[16] = test system: Cutibacterium acnes; assay: In vitro antimicrobial activity against Propionibacterium acnes ATCC 6919; procedure, shortened: as §4

Which results are given for `CCCNc1cc(O)c2c(c1O)C(=O)C1=C(CC3(CC(O)c4cc5cc(C(=O)OC)oc(=O)c5c(O)c4O3)O1)C2=O` (configuration not stated)?
MIC [1]: 0.03 µg/mL (≈ 0.0531 µM); MIC [2]: 0.016 µg/mL (≈ 0.0283 µM); MIC [3]: 0.06 µg/mL (≈ 0.106 µM); MIC [4]: > 128 µg/mL; MIC [5]: 0.06 µg/mL (≈ 0.106 µM); MIC [6]: > 128 µg/mL; MIC [7]: > 128 µg/mL; MIC [8]: 0.13 µg/mL (≈ 0.23 µM); MIC [9]: 2 µg/mL (≈ 3.54 µM); MIC [10]: 0.06 µg/mL (≈ 0.106 µM); MIC [11]: > 128 µg/mL; MIC [12]: 0.03 µg/mL (≈ 0.0531 µM); MIC [13]: 0.03 µg/mL (≈ 0.0531 µM); MIC [14]: 0.13 µg/mL (≈ 0.23 µM); MIC [15]: 0.03 µg/mL (≈ 0.0531 µM)

What does the source list for `COC(=O)c1cc2cc3c(c(O)c2c(=O)o1)OC1(CC2=C(O1)C(=O)c1c(O)c(NCC#N)cc(O)c1C2=O)CC3O` (configuration not stated)?
MIC [1]: 0.03 µg/mL (≈ 0.0533 µM); MIC [2]: 0.13 µg/mL (≈ 0.231 µM); MIC [3]: 0.06 µg/mL (≈ 0.107 µM); MIC [4]: > 128 µg/mL; MIC [5]: 0.13 µg/mL (≈ 0.231 µM); MIC [6]: > 128 µg/mL; MIC [7]: > 128 µg/mL; MIC [8]: 0.13 µg/mL (≈ 0.231 µM); MIC [9]: 2 µg/mL (≈ 3.56 µM); MIC [10]: 0.13 µg/mL (≈ 0.231 µM); MIC [11]: > 128 µg/mL; MIC [12]: 0.13 µg/mL (≈ 0.231 µM); MIC [16]: 0.016 µg/mL (≈ 0.0284 µM); MIC [13]: 0.13 µg/mL (≈ 0.231 µM); MIC [14]: 0.13 µg/mL (≈ 0.231 µM); MIC [15]: 0.5 µg/mL (≈ 0.889 µM)

With `COC(=O)c1cc2cc3c(c(O)c2c(=O)o1)OC1(CC2=C(O1)C(=O)c1c(O)c(NCCN)cc(O)c1C2=O)CC3O` (configuration not stated) as the molecule, how does the MIC [1] read?
Its MIC is 1 µg/mL (≈ 1.77 µM).

And the MIC [2]?
The MIC was 1 µg/mL (≈ 1.77 µM).

And the MIC [3]?
Its MIC is 64 µg/mL (≈ 113 µM).

And the MIC [4]?
Its MIC is greater than 128 µg/mL.

What about the MIC [5] of the same molecule?
Its MIC is 1 µg/mL (≈ 1.77 µM).

What about the MIC [6] of the same molecule?
The MIC was greater than 128 µg/mL.

And the MIC [7]?
Its MIC is greater than 128 µg/mL.

And the MIC [8]?
The MIC was 32 µg/mL (≈ 56.5 µM).

What about the MIC [9] of the same molecule?
Its MIC is 8 µg/mL (≈ 14.1 µM).

What about the MIC [10] of the same molecule?
Its MIC is 2 µg/mL (≈ 3.53 µM).

And the MIC [11]?
Its MIC is greater than 128 µg/mL.

And the MIC [12]?
The MIC was 1 µg/mL (≈ 1.77 µM).

And the MIC [16]?
The MIC was 0.5 µg/mL (≈ 0.883 µM).

And the MIC [13]?
The MIC was 1 µg/mL (≈ 1.77 µM).

And the MIC [14]?
The MIC was 2 µg/mL (≈ 3.53 µM).

What about the MIC [15] of the same molecule?
The MIC was greater than 128 µg/mL.
